Nine compounds from ChEMBL document CHEMBL4251617, “Synthesis and anticancer activity of novel water soluble benzimidazole carbamates” (Eur J Med Chem, 2018) can be followed below.

Series [1] has as its system PC-3M. Description: Cytotoxicity against human PC3M cells assessed as reduction in cell viability after 48 hrs by cyquant reagent based fluorescence spectrometric assay. Format: functional. In short, it runs like this: (§1)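 3 X 10^5 cells per well seeded overnight, then exposed 48 hr. Cells harvested, washed, frozen at -80 °C overnight, thawed, and CyQuant reagent added with fluorescence read at 485 nm. Survival as % of vehicle-treated cells. EC50 (50% survival reduction) by median-dose effect analysis.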

Series [2] can be described thus: Cytotoxicity against human PC3MLN4 cells assessed as reduction in cell viability after 48 hrs by cyquant reagent based fluorescence spectrometric assay. Format: functional. In outline:
as §1

Series [3] can be described thus: Selectivity ratio of EC50 for cytotoxicity against human PC3M cells to EC50 for cytotoxicity against human PC3MLN4 cells. Format: functional.
Series [4] concerns A549/TR. Description: Cytotoxicity against human A549/TR cells assessed as reduction in cell viability after 72 hrs by MTT assay. Format: functional, cell-based. In short, it runs like this: (§2)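 Cells seeded per well at 5 X 10^3 (PC3MLN4, A549, Calu1, H157, A549-TR), 6 X 10^3 (PC3) or 8 X 10^3 (SKOV3). SKOV3 grown in McCoy's 5A, others in RPMI-1640, 10% FBS. Next day 2X drug added, 3.2 nM-50 µM five-fold dilutions, 72 hr.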
(Formazan colour is commonly taken as a measure of viable cells.)

The subject of series [5] is Mus musculus. The series is described as follows: Toxicity in nude mouse xenografted with human PC3MLN4 cells assessed as reduction in body weight at 30 mg/kg, ip administered every other day 3 times per week for 2 weeks measured 3 times per week during compound dosing relative to control. Type of series: organism-based. On the set-up: scale not given: the % may be the effect or the level left. To be noted: in vivo, 336 h. In short, it runs like this:
(§3)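 PC3MLN4 cells (1 X 10^6) in growth factor reduced Matrigel/HBSS injected subcutaneously between the scapulae of athymic nude mice. Dosing began day 13 at tumor volume about 35 mm3. Randomized groups of 4-5 mice got 30 mg/kg IP in 5% DMSO/HBSS, or vehicle alone. Tumor (calipers) and body weight measured on dosing days and 3 days after last dose. Mean ± SEM, t-test.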
(In general: Xenograft models place foreign cells or tissue in a host animal.)

Series [6] can be described thus: Cytotoxicity against human PC3MLN4 cells assessed as reduction in cell viability after 72 hrs by MTT assay. Format: functional, cell-based. In short, it runs like this:
as §2

Series [7] concerns A549. The series is described as follows: Cytotoxicity against human A549 cells assessed as cell viability at 10 uM after 72 hrs by MTT assay relative to control. To be noted: A549, 72 h, read-out: Activity. Format: functional.
For series [8], the species on record is Homo sapiens. The series is described as follows: Upregulation of Cyclin-B1 protein expression in human PC3MLN4 cells at 1 uM after 24 hrs by Western blot method. Format: functional, cell-based. In short, it runs like this: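 PC3MLN4 cells were treated 24 hr and lysed in 50 mM Tris pH 7.5, 150 mM NaCl, 10 mM NaF, 0.5% NP40 with protease inhibitors. Equal protein (BCA) was run on SDS-PAGE and transferred to nitrocellulose, then blocked in 5% milk/TBST. Blots were probed for cyclin B1 with GAPDH as loading control, using HRP secondary and ECL.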

The subject of series [9] is A549. The series is described as follows: Cytotoxicity against human A549 cells assessed as reduction in cell viability after 72 hrs by MTT assay. Format: functional, cell-based. The settings on record: A549, 72 h. In outline:
as §2

For series [10], the species on record is Homo sapiens. Description: Disruption of microtubule dynamics in human PC3MLN4 cells at 1 uM after 48 hrs by immunofluorescence microscopic method. Format: cell-based. In outline:
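PC3MLN4 cells on coverslips were treated 48 hr at 1 µM. They were fixed in 4% PFA 15 min and permeabilized in 0.2% Triton X-100 8 min. Blocking was 2% goat serum/2% BSA 1 hr. Anti-α-tubulin 1:200 for 1 hr was followed by Alexa Fluor 488 secondary 1:400 for 45 min, with DAPI 500 nM counterstain and imaging at 100X and 200X.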

In series [11] the test system is SK-OV-3. Description: Cytotoxicity against human SKOV3 cells assessed as reduction in cell viability after 72 hrs by MTT assay. Format: functional, cell-based. To be noted: SK-OV-3, 72 h. In outline: as §2
Series [12] is described as follows: Kinetic solubility in pH 7.4 PBS buffer sonicated for 30 mins by HPLC-UV method.
Series [13] relates to Calu-1. Description: Cytotoxicity against human Calu1 cells assessed as reduction in cell viability after 72 hrs by MTT assay. Type of series: functional, cell-based. The settings on record: Calu-1, 72 h. In outline:
as §2

Series [14] concerns PC-3. Description: Cytotoxicity against human PC3 cells assessed as reduction in cell viability after 72 hrs by MTT assay. Format: functional, cell-based. To be noted: PC-3, 72 h. In outline:
as §2

Series [15] deals with PC-3. Description: Cytotoxicity against human PC3 cells assessed as cell viability at 10 uM after 72 hrs by MTT assay relative to control. Type of series: functional. To be noted: PC-3, 72 h, read-out: Activity.
Series [16] in a line: Cytotoxicity against human PC3MLN4 cells assessed as cell viability at 1 uM after 72 hrs by MTT assay relative to control. Format: functional. To be noted: read-out: Activity.
Series [17] can be described thus: Cytotoxicity against human PC3MLN4 cells assessed as cell viability at 10 uM after 72 hrs by MTT assay relative to control. Type of series: functional. The settings on record: read-out: Activity.
The test system of series [18] is A549. The series is described as follows: Cytotoxicity against human A549 cells assessed as cell viability at 1 uM after 72 hrs by MTT assay relative to control. Type of series: functional. The settings on record: A549, 72 h, read-out: Activity.
For series [19], the system named is PC-3. Description: Cytotoxicity against human PC3 cells assessed as cell viability at 1 uM after 72 hrs by MTT assay relative to control. Format: functional. The settings on record: PC-3, 72 h, read-out: Activity.
In series [20] the test system is NCI-H157. The series is described as follows: Cytotoxicity against human NCI-H157 cells assessed as reduction in cell viability after 72 hrs by MTT assay. Format: functional, cell-based. The settings on record: NCI-H157, 72 h. In outline: as §2
A short description of series [21]: physchem. To be noted: PBS buffer, pH 7.4.
Series [22] can be described thus: Antitumor activity against human PC3MLN4 cells xenografted in nude mouse assessed as reduction in tumor volume at 30 mg/kg, ip administered every other day 3 times per week for 2 weeks. Format: functional. In short, it runs like this: as §3
Series [23] is filed under the species Homo sapiens. Description: Cell cycle arrest in human PC3MLN4 cells assessed as accumulation at G2/M phase at 1 uM after 24 hrs by propidium iodide staining based flow cytometry. Type of series: functional. In outline: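 PC3MLN4 cells seeded 3 X 10^5/well, next day treated 24 hr at 1 µM, nocodazole 1 µM as control. Floating and adherent cells pooled, fixed in cold 70% ethanol 30 min, then PI plus RNase A for 30 min. 15 X 10^3 cells acquired by FACS. G1/S/G2 fractions from Dean-Jett-Fox fit.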
On the technique in general: Flow cytometry measures light scatter and fluorescence of single cells or particles in a stream.

Values after ≈ are worked out from the molar mass of the structure shown. Active and inactive are the calls of the source. The calls are words filed in the database; no cut-off is given here.

In the case of `CCCSc1ccc2[nH]c(NC(=O)OC)nc2c1` [ALBENDAZOLE], the EC50 (as a rule, the midpoint of the concentration-response curve) in series [1] turned out to be 1150 nM; in series [2] it was 580 nM. In addition, the “Ratio EC50” value in [3] was found to be 2.
Turning to `COC(=O)Nc1nc2cc(C(=O)c3ccc(F)cc3)ccc2[nH]1` [FLUBENDAZOLE], the EC50 in [1] was determined as 1430 nM; in [2], 670 nM. Also, in series [3], the “Ratio EC50” value is on record as 2.
For the compound `CC(=O)O[C@H]1C(=O)[C@@]2(C)[C@H]([C@H](OC(=O)c3ccccc3)[C@]3(O)C[C@H](OC(=O)[C@H](O)[C@@H](NC(=O)c4ccccc4)c4ccccc4)C(C)=C1C3(C)C)[C@]1(OC(C)=O)CO[C@@H]1C[C@@H]2O` [PACLITAXEL], the EC50 in [4] turned out to be 10300 nM.
As to `COC(=O)Nc1nc2cc(C(=O)c3ccc(N(C)C4COC4)cc3)ccc2[nH]1`, the Activity result in [5] is recorded as “Non-Toxic”. Also, the EC50 in [6] came out at 900 nM; in series [9], 1400 nM; in series [11], 1000 nM; in series [13], 1600 nM; in series [14], 1600 nM; in series [20], 2400 nM. Moreover, the EC50 in series [4] was found to be 3800 nM. The viability at 10 µM in [7] stood at 42.2%; in [15], 33.6%; in series [17], 23.2%. In addition, the outcome in [8], in series [10] and in [23] was Active. For the same compound, the kinetic solubility (usually solubility judged after dilution from a stock solution rather than from solid) at 0.5 h in series [12] amounted to 253 µM (≈ 96.2 µg/mL). In addition, the viability at 1 µM was 34.9% in series [16], 50.2% in series [18] and 44.5% in series [19]. The solubility (thermodynamic) (as a rule, the concentration in solution at equilibrium with solid) at 24 h in series [21] came out at 361 µM (≈ 137 µg/mL). Moreover, in [22], the T/C was 0.36.
Regarding `COC(=O)Nc1nc2cc(C(=O)c3cccs3)ccc2[nH]1`, the result in [8] and in [10] was Active.
As for `COC(=O)Nc1nc2cc(Sc3ccccc3)ccc2[nH]1` [FENBENDAZOLE], the results for the EC50 in [1] and in series [2] were 2600 nM and 910 nM, respectively. Further, in series [3], the “Ratio EC50” value is 2.
For the compound `COC(=O)Nc1nc2ccc(C(=O)c3ccccc3)cc2[nH]1` [MEBENDAZOLE], the Activity in series [5] was 5%.
On to `CN(C)CCOC(=O)Nc1nc2cc(Sc3ccccc3)ccc2[nH]1`, for which the viability at 10 µM in series [7] is 39.2%; in series [15] it was 35%; in [17] it was 36.6%. The viability at 1 µM in series [16] is 98.1%; in [18], 91.8%; in series [19], 88.9%.
`COC(=O)Nc1nc2cc(C(=O)c3ccccc3)ccc2[nH]1` [MEBENDAZOLE]: the EC50 in [6] stood at 500 nM; in [9], 900 nM; in [11], 500 nM; in series [1], 1210 nM; in [13], 1100 nM; in series [2], 700 nM. Further, the figures for the EC50 in [14], in series [20] and in [4] were 1100 nM, 3500 nM and 1700 nM, respectively. The viability at 10 µM is 50.8% in series [7], 35.8% in series [15] and 24.9% in series [17]. Besides, the outcome in [10] was Active. In addition, the viability at 1 µM was 53.9% in [16], 61.5% in [18] and 63.4% in [19]. In addition, the T/C in series [22] came out at 0.31. In series [23], the outcome was inactive.
